Test results from ChEMBL document CHEMBL1629448, “Identification and synthesis of novel inhibitors of acetyl-CoA carboxylase with in vitro and in vivo efficacy on fat oxidation” (J Med Chem, 2010).
The source made the active and inactive calls. The calls are words filed in the database; no cut-off is given here.

Experiments:
[1] = Inhibition of N-terminal His-tagged rat recombinant ACC2 expressed in high five insect cells by ATP consumption assay
[2] = target: T1, Peroxisome proliferator-activated receptor alpha (Homo sapiens) (UniProt Q07869); assay: Inhibition of PPARalpha
T1 sequence (whole entry): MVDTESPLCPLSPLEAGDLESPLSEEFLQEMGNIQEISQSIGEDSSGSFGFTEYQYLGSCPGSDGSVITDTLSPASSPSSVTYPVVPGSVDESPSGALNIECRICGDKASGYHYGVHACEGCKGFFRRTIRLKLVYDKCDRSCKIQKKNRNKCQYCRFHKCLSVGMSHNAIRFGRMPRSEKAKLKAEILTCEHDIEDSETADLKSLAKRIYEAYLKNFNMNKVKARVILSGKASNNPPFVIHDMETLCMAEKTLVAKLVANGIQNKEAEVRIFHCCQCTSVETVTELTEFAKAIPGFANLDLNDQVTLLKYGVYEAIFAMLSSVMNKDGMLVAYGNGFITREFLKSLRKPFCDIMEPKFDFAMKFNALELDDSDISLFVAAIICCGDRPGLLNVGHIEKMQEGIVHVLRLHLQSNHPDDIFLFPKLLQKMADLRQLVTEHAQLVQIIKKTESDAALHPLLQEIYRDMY

[3] = target: T2, Peroxisome proliferator-activated receptor gamma (Homo sapiens) (UniProt P37231); assay: Inhibition of PPARgamma
T2 sequence (whole entry): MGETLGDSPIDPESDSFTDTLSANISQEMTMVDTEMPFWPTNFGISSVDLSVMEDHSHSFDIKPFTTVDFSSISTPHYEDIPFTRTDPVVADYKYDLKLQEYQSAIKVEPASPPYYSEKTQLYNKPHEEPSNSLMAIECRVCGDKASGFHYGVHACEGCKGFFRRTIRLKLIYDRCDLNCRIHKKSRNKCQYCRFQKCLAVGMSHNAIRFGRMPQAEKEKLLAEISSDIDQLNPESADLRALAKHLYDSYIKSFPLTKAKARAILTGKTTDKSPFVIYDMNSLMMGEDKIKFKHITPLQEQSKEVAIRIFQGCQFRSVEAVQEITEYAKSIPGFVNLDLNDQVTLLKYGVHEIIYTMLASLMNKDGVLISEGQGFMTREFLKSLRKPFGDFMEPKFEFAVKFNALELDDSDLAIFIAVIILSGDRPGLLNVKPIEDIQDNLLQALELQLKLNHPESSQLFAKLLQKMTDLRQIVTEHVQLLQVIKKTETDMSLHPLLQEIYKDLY

Hepatocyte = assay: Stimulation of fat oxidation in human hepatocytes assessed as release of 3H2O from ss-oxidation of [9,10(n)-3[3H]palmitic acid after 4 hrs; format: functional, cell-based
How it was run: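 Attached human hepatocytes washed with PBS, then incubated in DMEM with 5 μM ³H-palmitic acid (15000 Bq/ml), 0.2 mg/mL BSA, 500 μM L-carnitine, 0.1% DMSO, 25 mM glucose and inhibitor. Started with 0.5 μCi [³H]palmitate. ³H₂O release measured after 4 h by scintillation. Expressed as fold of the 0 μM control; means ± SEM (n = 4).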

Rattus norvegicus = assay: Plasma concentration in Wistar rat at 3 mg/kg, iv measured immediately after dosing; format: ADME, organism-based; set-up: dose 3 mg/kg, route intravenous; conditions: in vivo
How it was run: (§1)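 Wistar rats given an intravenous bolus of 3 mg/kg in 5% solutol solution. Plasma sampled at eight time points over 24 h. Drug quantified by LC-MS/MS against an internal standard. C0h is the concentration immediately after dosing; AUC0-inf, clearance, t1/2 and Vdss were also derived.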

[4] = Half life in Wistar rat plasma at 3 mg/kg, iv; format: ADME, organism-based; set-up: dose 3 mg/kg, route intravenous; how it was run: as §1
[5] = AUC (0 to infinity) in Wistar rat plasma at 3 mg/kg, iv; format: ADME, organism-based; set-up: dose 3 mg/kg, route intravenous, time infinity; how it was run: as §1
[6] = Volume of distribution at steady state in Wistar rat plasma at 3 mg/kg, iv; format: ADME, organism-based; set-up: dose 3 mg/kg, route intravenous; how it was run: as §1
[7] = Cmax in Wistar rat plasma at 10 mg/kg, po; format: ADME, organism-based; set-up: dose 10 mg/kg, route oral
How it was run: (§2)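 Female Wistar rats given a single oral dose of 10 mg/kg in 10% DMSO. Plasma and liver sampled at eight time points over 24 h, three animals killed per time point. Drug levels measured by LC-MS/MS with an internal standard. […] Values are means ± SD (n = 3).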

[8] = Cmax in Wistar rat liver at 10 mg/kg, po; format: ADME, organism-based; set-up: dose 10 mg/kg, route oral; how it was run: as §2
[9] = Tmax in Wistar rat plasma at 10 mg/kg, po; format: ADME, organism-based; set-up: dose 10 mg/kg, route oral; how it was run: as §2
[10] = Tmax in Wistar rat liver at 10 mg/kg, po; format: ADME, organism-based; set-up: dose 10 mg/kg, route oral; how it was run: as §2
[11] = Drug concentration in Wistar rat plasma at 10 mg/kg, po measured 6 hrs post dose; format: ADME, organism-based; set-up: dose 10 mg/kg, route oral; conditions: read-out: Drug uptake; how it was run: as §2
[12] = Drug concentration in Wistar rat liver at 10 mg/kg, po measured 6 hrs post dose; format: ADME, organism-based; set-up: dose 10 mg/kg, route oral; conditions: read-out: Drug uptake; how it was run: as §2
[13] = AUC (0 to infinity) in Wistar rat plasma at 10 mg/kg, po; format: ADME, organism-based; set-up: time infinity, dose 10 mg/kg, route oral; how it was run: as §2
[14] = AUC (0 to infinity) in Wistar rat liver at 10 mg/kg, po; format: ADME, organism-based; set-up: time infinity, dose 10 mg/kg, route oral; how it was run: as §2
[15] = Half life in Wistar rat plasma at 10 mg/kg, po; format: ADME, organism-based; set-up: dose 10 mg/kg, route oral; how it was run: as §2
[16] = Half life in Wistar rat liver at 10 mg/kg, po; format: ADME, organism-based; set-up: dose 10 mg/kg, route oral; how it was run: as §2
[17] = Oral bioavailability in Wistar rat at 10 mg/kg; format: ADME, organism-based; conditions: in vivo
[18] = Ratio of AUC (0 to infinity) in liver to plasma of Wistar rat at 10 mg/kg, po; format: ADME, organism-based; set-up: dose 10 mg/kg, route oral
How it was run: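 Female Wistar rats received a single oral 10 mg/kg dose in 10% DMSO. Plasma and liver were sampled at eight time points over 24 h, with three animals killed per time point. Drug levels were measured by LC-MS/MS against an internal standard. Liver/plasma ratio was calculated from AUC0-inf.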

**Q.** With `CC(=O)N[C@@H](C)CCc1ccc(Oc2ccc(OC(C)C)nc2)cc1` as the compound, how does the IC50 [1] read?
**A.** 400 nM

**Q.** What about the inhibition [2] of the same compound?
**A.** inactive

**Q.** What about the inhibition [3] of the same compound?
**A.** inactive

**Q.** And the Activity (Hepatocyte)?
**A.** Dose-dependent effect

**Q.** And the concentration (Rattus norvegicus)?
**A.** 5.2 µM

**Q.** What about the half-life [4] of the same compound?
**A.** 1.5 h

**Q.** And the AUC(0-inf) [5]?
**A.** 5.6 µM·h

**Q.** What about the Vd [6] of the same compound?
**A.** 2.6 L/kg

**Q.** And the Cmax [7]?
**A.** 3.5 µM

**Q.** What about the Cmax [8] of the same compound?
**A.** 21.8 µM

**Q.** And the Tmax [9]?
**A.** 2 h

**Q.** And the Tmax [10]?
**A.** 2 h

**Q.** And the concentration at 6 h [11]?
**A.** 1.59 µM

**Q.** And the concentration at 6 h [12]?
**A.** 7.59 µM

**Q.** What about the AUC(0-inf) [13] of the same compound?
**A.** 19 µM·h

**Q.** And the AUC(0-inf) [14]?
**A.** 120 µM·h

**Q.** What about the half-life [15] of the same compound?
**A.** 1.8 h

**Q.** What about the half-life [16] of the same compound?
**A.** 3 h

**Q.** What about the bioavailability [17] of the same compound?
**A.** 98%

**Q.** And the Kp [18]?
**A.** 6
